Laboratory results published in ChEMBL document CHEMBL1131093, “ATP-Citrate lyase as a target for hypolipidemic intervention. 2. Synthesis and evaluation of (3R,5S)-omega-substituted-3-carboxy-3, 5-dihydroxyalkanoic acids and their gamma-lactone prodrugs as inhibitors of the enzyme in vitro and in vivo” (J Med Chem, 1998).
Values joined by “and” are separate entries in the source; they are usually repeats but may differ in a detail not shown here. Equal entries are not always repeated.

Assays:
Parameters in all cases: scale not given: the % may be the effect or the level left
HepG2 [1] = assay: Inhibition of ATP levels in HepG2 cells was measured at 10 uM concentration.; format: functional, Homo sapiens
In short: (§1)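 Compounds were applied to HepG2 cells as their γ-lactone prodrugs. De novo cholesterol synthesis, fatty acid synthesis and cellular ATP levels were each expressed as % of control. Significance was marked at p < 0.001.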

HepG2 [2] = assay: (§2) Inhibition of fatty acid synthesis in HepG2 cells was measured at 10 uM concentration.; format: functional, Homo sapiens; in short: as §1
HepG2 [3] = assay: Inhibition of ATP levels in HepG2 cells was measured at 3 uM concentration.; format: functional, Homo sapiens; in short: as §1
HepG2 [4] = assay: Inhibition of cholesterol synthesis in HepG2 cells was measured at 10 uM concentration.; format: functional, Homo sapiens; in short: as §1
HepG2 [5] = assay: Inhibition of ATP levels in HepG2 cells was measured at 30 uM concentration.; format: functional, Homo sapiens; in short: as §1
HepG2 [6] = assay: Inhibition of cholesterol synthesis in HepG2 cells was measured at 3 uM concentration.; format: functional, Homo sapiens; in short: as §1
HepG2 [7] = assay: as §2; format: functional, Homo sapiens; in short: as §1; remark: listed apart in the source
HepG2 [8] = assay: Inhibition of fatty acid synthesis in HepG2 cells was measured at 3 uM concentration.; format: functional, Homo sapiens; in short: as §1
HepG2 [9] = assay: Inhibition of fatty acid synthesis in HepG2 cells was measured at 100 uM concentration.
HepG2 [10] = assay: Inhibition of fatty acid synthesis in HepG2 cells was measured at 1000 uM concentration.; format: functional, Homo sapiens; in short: as §1
HepG2 [11] = assay: Inhibition of ATP levels in HepG2 cells was measured at 1000 uM concentration.; format: functional, Homo sapiens; in short: as §1
HepG2 [12] = assay: Inhibition of fatty acid synthesis in HepG2 cells was measured at 300 uM concentration.; format: functional, Homo sapiens; in short: as §1
HepG2 [13] = assay: Inhibition of cholesterol synthesis in HepG2 cells was measured at 100 uM concentration.
HepG2 [14] = assay: Inhibition of ATP levels in HepG2 cells was measured at 300 uM concentration.; format: functional, Homo sapiens; in short: as §1
HepG2 [15] = assay: Inhibition of cholesterol synthesis in HepG2 cells was measured at 300 uM concentration.; format: functional, Homo sapiens; in short: as §1
HepG2 [16] = assay: Inhibition of cholesterol synthesis in HepG2 cells was measured at 1000 uM concentration.; format: functional, Homo sapiens; in short: as §1
HepG2 [17] = assay: Inhibition of ATP levels in HepG2 cells was measured at 1 uM concentration.; format: functional, Homo sapiens; in short: as §1

## O=C(O)C[C@@]1(O)C[C@@H](CCCCCCc2ccc(Cl)cc2-c2ccccc2)OC1=O
HepG2 [1]
  Control: 96% and 100%
HepG2 [2]
  Control: 75%
HepG2 [3]
  Control: 98%
HepG2 [4]
  Control: 65% and 60%
HepG2 [5]
  Control: 95%
HepG2 [6]
  Control: 101%
HepG2 [7]
  Control: 88%
HepG2 [8]
  Control: 108%

## O=C(O)C[C@@](O)(C(=O)O)[C@H](O)C(=O)O
HepG2 [9]
  Control: 87%
HepG2 [10]
  Control: 57%
HepG2 [11]
  Control: 104%
HepG2 [12]
  Control: 79%
HepG2 [13]
  Control: 110%
HepG2 [14]
  Control: 103%
HepG2 [15]
  Control: 40%
HepG2 [16]
  Control: 15%

## O=C(O)[C@H](O)[C@@]1(O)C[C@@H](CCCCCCc2ccc(Cl)cc2Cl)OC1=O
HepG2 [1]
  Control: 106%
HepG2 [2]
  Control: 76%
HepG2 [3]
  Control: 100%
HepG2 [4]
  Control: 86%
HepG2 [6]
  Control: 69%
HepG2 [8]
  Control: 74%
HepG2 [17]
  Control: 103%
